Assay results published in ChEMBL document CHEMBL4017507 (J Med Chem, 2017).

Key:
Human alphaherpesvirus 3 [1] = experiment: Antiviral activity against Varicella-Zoster virus OKA infected in human HEL cells assessed as inhibition of virus-induced cytopathic effect; type: functional, cell-based; conditions: Human alphaherpesvirus 3, strain Oka vaccine
In short: (§1)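 Confluent HEL fibroblast cultures were inoculated with 20 PFU of VZV in the presence of varying compound concentrations. Plaque formation was recorded once untreated infected controls reached completion.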

Human alphaherpesvirus 3 [2] = experiment: Antiviral activity against thymidine kinase deficient Varicella-Zoster virus 07-1 infected in human HEL cells assessed as inhibition of virus-induced cytopathic effect; type: functional, cell-based; conditions: Human alphaherpesvirus 3, 07-1, HEL; in short: as §1
[3] = Cytotoxicity against human HEL cells assessed as alteration to cell morphology by microscopic analysis; type: cell-based
In short: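 Minimal cytotoxic concentration is the compound concentration giving a microscopically visible alteration of HEL cell morphology, scored in the antiviral assay cultures.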

Human alphaherpesvirus 2 = experiment: Antiviral activity against Herpes simplex virus 2 G infected in human HEL cells assessed as inhibition of virus-induced cytopathic effect; type: functional, cell-based; conditions: Human alphaherpesvirus 2, strain G
In short: (§2)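 Confluent HEL fibroblast monolayers were inoculated in 96-well plates with 100 CCID50 of virus in the presence of serially varied compound concentrations. Cytopathicity was scored once untreated infected controls reached full CPE.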

Human betaherpesvirus 5 [4] = experiment: Antiviral activity against human cytomegalovirus AD-169 infected in human HEL cells assessed as inhibition of virus-induced cytopathic effect; type: functional, cell-based; conditions: Human betaherpesvirus 5, AD-169, HEL; in short: as §2
Human alphaherpesvirus 1 [5] = experiment: Antiviral activity against ACV-resistant thymidine kinase deficient Herpes simplex virus 1 KOS infected in human HEL cells assessed as inhibition of virus-induced cytopathic effect; type: functional, cell-based; conditions: Human alphaherpesvirus 1, KOS; in short: as §2
[6] = tested on: Human immunodeficiency virus 1; experiment: Antiviral activity against HIV1 X4LAI.04 infected in human MT4 cells assessed as decrease in viral replication by p24gag-based luminex assay; type: functional, cell-based; conditions: Human immunodeficiency virus 1, X4LAI.04, MT4
In short: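 10^6 MT-4 cells were infected with HIV-1 X4LAI.04 (7 ng p24) for 2 h at 37 °C, then washed with PBS and resuspended. Compounds were added and cultures were kept 3 days at 37 °C. Supernatant p24 was measured by bead-based Luminex. Inhibition was calculated as (1 − p24 treated/p24 untreated) × 100, and EC50 was derived from it.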

MT4 = experiment: Cytotoxicity against human MT4 cells assessed as reduction in cell viability by cell counting method; type: cell-based
In short: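 MT-4 cultures, untreated or treated, were assessed with an automated cell counter using propidium iodide staining to enumerate total and dead cells.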

Human alphaherpesvirus 1 [7] = experiment: Antiviral activity against Herpes simplex virus 1 KOS infected in human HEL cells assessed as inhibition of virus-induced cytopathic effect; type: functional, cell-based; conditions: Human alphaherpesvirus 1, KOS; in short: as §2
HEL = experiment: Cytotoxicity against human HEL cells assessed as cell growth inhibition by cell counting method; type: cell-based
Human betaherpesvirus 5 [8] = experiment: Antiviral activity against human cytomegalovirus Davis infected in human HEL cells assessed as inhibition of virus-induced cytopathic effect; type: functional, cell-based; conditions: Human betaherpesvirus 5, Davis; in short: as §2
CCRF-CEM = experiment: Cytostatic activity human CEM cells assessed as reduction in cell viability after 72 hrs by cell counting method; type: cell-based; conditions: ccrf-cem, 72 h
In short: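 (5–7.5) × 10^? CEM cells per well were grown with compound for 72 h at 37 °C under humidified CO2. Cells were counted in a Coulter counter.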

| Structure (SMILES) | EC50 (Human alphaherpesvirus 3 [1]) [µM] | EC50 (Human alphaherpesvirus 3 [2]) [µM] | MCC [3] [µM] | EC50 (Human alphaherpesvirus 2) [µM] | EC50 (Human betaherpesvirus 5 [4]) [µM] | EC50 (Human alphaherpesvirus 1 [5]) [µM] | EC50 [6] [µM] | IC50 (MT4) [µM] | EC50 (Human alphaherpesvirus 1 [7]) [µM] | CC50 (HEL) [µM] | EC50 (Human betaherpesvirus 5 [8]) [µM] | CC50 (CCRF-CEM) [µM] |
| --- | --- | --- | --- | --- | --- | --- | --- | --- | --- | --- | --- | --- |
| C[C@H](NP(=O)(OCC(CO)OCn1cnc2c(=O)[nH]c(N)nc21)Oc1ccccc1)C(=O)OCc1ccccc1 (stereo not given in full) | 7.3 | 3.2 | > 100 | 3 | 7.9 | 3 | 17 | 20 | 0.6 | ≥ 81 | 5 | – |
| C[C@H](NP(=O)(OCC(CCn1cnc2c(=O)[nH]c(N)nc21)COP(=O)(N[C@@H](C)C(=O)OCc1ccccc1)Oc1cccc2ccccc12)Oc1cccc2ccccc12)C(=O)OCc1ccccc1 (stereo not given in full) | 13.5 | > 50 | 50 to 100 | > 100 | > 50 | > 100 | – | – | > 100 | > 100 | > 50 | > 10 |
| C[C@H](NP(=O)(OCC(CCn1cnc2c(=O)[nH]c(/N=C/N(C)C)nc21)COP(=O)(N[C@@H](C)C(=O)OCc1ccccc1)Oc1cccc2ccccc12)Oc1cccc2ccccc12)C(=O)OCc1ccccc1 (stereo not given in full) | 8.8 | 11.7 | 50 to 100 | > 100 | > 20 | > 100 | 3.2 | 4 | > 100 | 19 | > 20 | 19 |
| CC(C)OC(=O)[C@H](C)NP(=O)(OCC(COP(=O)(N[C@@H](C)C(=O)OC(C)C)Oc1cccc2ccccc12)OCn1cnc2c(=O)[nH]c(N)nc21)Oc1cccc2ccccc12 (stereo not given in full) | 4.2 | 1.1 | ≥ 100 | 1.4 | 16.3 | ≥ 73 | 8.5 | 6 | 1.2 | > 50 | 2.7 | > 100 |
| C[C@H](NP(=O)(OCC(COP(=O)(N[C@@H](C)C(=O)OCc1ccccc1)Oc1ccccc1)OCn1cnc2c(=O)[nH]c(N)nc21)Oc1ccccc1)C(=O)OCc1ccccc1 (stereo not given in full) | 23.3 | 21.3 | > 100 | 2.5 | 44.7 | 14.5 | 30 | > 150 | 3 | > 100 | – | 159 |
| CC(C)(NP(=O)(OCC(COP(=O)(NC(C)(C)C(=O)OCc1ccccc1)Oc1cccc2ccccc12)OCn1cnc2c(=O)[nH]c(N)nc21)Oc1cccc2ccccc12)C(=O)OCc1ccccc1 (stereo not given) | 13.6 | 7.2 | 50 to 100 | 0.9 | ≥ 44.9 | 1.6 | > 150 | > 150 | 0.3 | > 100 | 50 | > 20 |
| CC(C)(NP(=O)(OCC(CO)CCn1cnc2c(=O)[nH]c(N)nc21)Oc1ccccc1)C(=O)OCc1ccccc1 (stereo not given) | > 50 | > 50 | 50 to 100 | 39 | > 50 | 100 | 68 | > 150 | 29 | > 50 | > 50 | 252 |
| C[C@H](NP(=O)(OCC(COP(=O)(N[C@@H](C)C(=O)OCc1ccccc1)Oc1cccc2ccccc12)SCn1cnc2c(=O)[nH]c(/N=C/N(C)C)nc21)Oc1cccc2ccccc12)C(=O)OCc1ccccc1 (stereo not given in full) | > 20 | > 20 | 50 to 100 | > 100 | > 50 | > 100 | 9 | 4 | > 100 | 30 | > 50 | 17 |
| CC(C)(NP(=O)(OCC(COP(=O)(NC(C)(C)C(=O)OCc1ccccc1)Oc1ccccc1)OCn1cnc2c(=O)[nH]c(N)nc21)Oc1ccccc1)C(=O)OCc1ccccc1 (stereo not given) | 21.7 | 8.3 | > 50 | 2.5 | 50 | 1.5 | 10 | 13 | 1.5 | 82 | 23.6 | 47 |
| CC(C)(NP(=O)(OCC(CO)OCn1cnc2c(=O)[nH]c(N)nc21)Oc1cccc2ccccc12)C(=O)OCc1ccccc1 (stereo not given) | 13 | > 50 | 50 to 100 | 0.85 | 6.6 | 1.4 | 10 | 26 | 0.6 | > 100 | 4.9 | > 100 |
| CC(C)(NP(=O)(OCC(CCn1cnc2c(=O)[nH]c(N)nc21)COP(=O)(NC(C)(C)C(=O)OCc1ccccc1)Oc1ccccc1)Oc1ccccc1)C(=O)OCc1ccccc1 (stereo not given) | 10.3 | 20.6 | 50 to 100 | > 100 | > 50 | > 100 | 19 | 30 | > 100 | > 100 | > 50 | 100 |
| CC(C)(NP(=O)(OCC(CO)OCn1cnc2c(=O)[nH]c(N)nc21)Oc1ccccc1)C(=O)OCc1ccccc1 (stereo not given) | 7.3 | 3.3 | 50 to 100 | 0.3 | 38.6 | 0.15 | > 150 | > 150 | 0.09 | > 100 | 15.8 | > 100 |
| C[C@H](NP(=O)(OCC(CCn1cnc2c(=O)[nH]c(N)nc21)COP(=O)(N[C@@H](C)C(=O)OCc1ccccc1)Oc1ccccc1)Oc1ccccc1)C(=O)OCc1ccccc1 (stereo not given in full) | 16.3 | 41.5 | 50 to 100 | > 100 | > 50 | > 100 | 8 | 10 | > 100 | ≥ 100 | > 50 | 76 |
| CC(C)(NP(=O)(OCC(CCn1cnc2c(=O)[nH]c(N)nc21)COP(=O)(NC(C)(C)C(=O)OCc1ccccc1)Oc1cccc2ccccc12)Oc1cccc2ccccc12)C(=O)OCc1ccccc1 (stereo not given) | > 50 | > 50 | 50 to 100 | > 20 | > 50 | > 20 | > 150 | > 150 | > 20 | > 100 | > 50 | > 250 |
| CC(C)(NP(=O)(OCC(CO)CCn1cnc2c(=O)[nH]c(N)nc21)Oc1cccc2ccccc12)C(=O)OCc1ccccc1 (stereo not given) | 20.9 | > 50 | 50 to 100 | 52 | > 50 | > 100 | 95 | 100 | 75 | > 100 | > 50 | – |
| C[C@H](NP(=O)(OCC(CCn1cnc2c(Cl)nc(N)nc21)COP(=O)(N[C@@H](C)C(=O)OCc1ccccc1)Oc1ccccc1)Oc1ccccc1)C(=O)OCc1ccccc1 (stereo not given in full) | 44 | 44.1 | > 100 | > 100 | > 100 | > 100 | 7 | 20 | > 100 | 4 | > 100 | 14 |
| C[C@H](NP(=O)(OCC(COP(=O)(N[C@@H](C)C(=O)OCc1ccccc1)Oc1cccc2ccccc12)OCn1cnc2c(=O)[nH]c(N)nc21)Oc1cccc2ccccc12)C(=O)OCc1ccccc1 (stereo not given in full) | 6.2 | 4.1 | 50 to 100 | 2.5 | 27.4 | 2.5 | – | > 150 | 1.3 | > 100 | 11.2 | – |
| C[C@H](NP(=O)(OCC(CCn1cnc2c(=O)[nH]c(/N=C/N(C)C)nc21)COP(=O)(N[C@@H](C)C(=O)OCc1ccccc1)Oc1ccccc1)Oc1ccccc1)C(=O)OCc1ccccc1 (stereo not given in full) | 29.8 | 28.6 | 50 to 100 | > 100 | > 50 | > 100 | 9 | 10 | > 100 | 47 | > 50 | 21 |
| Nc1nc2c(ncn2COCCO)c(=O)[nH]1 [ACYCLOVIR] | – | – | – | – | – | – | – | – | – | 787 | – | – |
